Converted amounts (≈) assume the structure as drawn. The source made the active and inactive calls. No cut-off for these calls is given here.
Key:
Candida albicans [1] = experiment: Antifungal activity against Candida albicans isolate CA4 planktonic cells after 48 hrs by broth microdilution method; assay type: functional; conditions: isolate CA4, 48 h
Outline: (§1)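 Isolates grown on Sabouraud dextrose agar 24 h at 37°C. MIC is the lowest concentration giving a significant turbidity reduction versus control at 48 h.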

Candida parapsilosis [2] = experiment: Antifungal activity against Candida parapsilosis isolate CP1 planktonic cells after 48 hrs by broth microdilution method; assay type: functional; conditions: Lodderomyces parapsilosis, isolate CP1, 48 h; outline: as §1
Candida tropicalis [3] = experiment: Antifungal activity against Candida tropicalis isolate CT8 planktonic cells after 48 hrs by broth microdilution method; assay type: functional; conditions: isolate CT8, 48 h
Outline: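 CLSI broth microdilution in RPMI 1640; isolate plated on Sabouraud dextrose agar 24 h at 37°C. Drug stock in sterile saline diluted in RPMI, 16 to 0.0625 μg/ml tested. MIC read at 48 h as lowest concentration giving significant turbidity reduction versus control well.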

Candida albicans [4] = experiment: Antifungal activity against Candida albicans isolate CA4 biofilm after 48 hrs by XTT assay; assay type: functional; conditions: isolate CA4, 48 h
Outline: (§2)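 Biofilms of clinical bloodstream isolates grown 24 h in RPMI 1640 (MOPS, pH 7.0) on human-serum-preconditioned silicone disks, after 1.5 h attachment at 37°C from 1 × 10^6 CFU/ml. Washed disks exposed 48 h at 35°C on rocker to 10 doubling dilutions, 0.25–128 μg/ml. XTT-menadione reduction 2 h at 37°C, A490; concentration giving 50% reduction of metabolic activity vs drug-free control; triplicate.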

Candida parapsilosis [5] = experiment: Antifungal activity against Candida parapsilosis isolate CP1 biofilm after 48 hrs by XTT assay; assay type: functional; conditions: Lodderomyces parapsilosis, isolate CP1, 48 h
Outline: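 Biofilms on serum-preconditioned silicone disks in MOPS-buffered RPMI 1640 (pH 7.0), grown 24 h, PBS-washed, then challenged 48 h at 35°C on a rocker with ten doubling caspofungin dilutions, 0.25–128 μg/ml. Metabolic activity read by XTT-menadione reduction, 2 h at 37°C, A490. SMIC taken as the concentration giving 50% reduction in metabolic activity versus drug-free control. Triplicate.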

Candida tropicalis [6] = experiment: Antifungal activity against Candida tropicalis isolate CT8 biofilm after 48 hrs by XTT assay; assay type: functional; conditions: isolate CT8, 48 h; outline: as §2
Candida albicans [7] = experiment: Ratio of SMIC for Candida albicans isolate CA4 biofilm to MIC for Candida albicans isolate CA4 planktonic cells; assay type: functional
Candida parapsilosis [8] = experiment: Ratio of SMIC for Candida parapsilosis isolate CP1 biofilm to MIC for Candida parapsilosis isolate CP1 planktonic cells; assay type: functional
Candida tropicalis [9] = experiment: Ratio of SMIC for Candida tropicalis isolate CT8 biofilm to MIC for Candida tropicalis isolate CT8 planktonic cells; assay type: functional
Candida albicans [10] = experiment: Antifungal activity against Candida albicans isolate CA4 biofilm assessed as appearance of collapsed blastospore at 1 ug/ml after 48 hrs by scanning electron microscopy; assay type: functional, organism-based
Outline: (§3)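 Silicone disks preconditioned 24 h at 37°C in heat-inactivated human serum, seeded with 1 × 10^6 CFU/ml in MOPS-buffered RPMI 1640 (pH 7.0), 1.5 h attachment at 37°C with shaking, then grown 24 h. Washed biofilms exposed to 1.0, 16 or 128 μg/ml caspofungin in RPMI 1640, 48 h at 35°C on a rocker. Untreated controls in RPMI only. Fixed in 5% glutaraldehyde/cacodylate (pH 6.2), ethanol-dehydrated, HMDS air-dried, examined by SEM. Run in triplicate.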

Candida albicans [11] = experiment: Antifungal activity against Candida albicans isolate CA4 biofilm assessed as appearance of collapsed blastospore at 16 ug/ml after 48 hrs by scanning electron microscopy; assay type: functional, organism-based; outline: as §3
Candida albicans [12] = experiment: Antifungal activity against Candida albicans isolate CA4 biofilm assessed as assessed as appearance of increased number of small blastospore at 128 ug/ml after 48 hrs by scanning electron microscopy; assay type: functional, organism-based; outline: as §3
Candida tropicalis [13] = experiment: Antifungal activity against Candida tropicalis isolate CT8 biofilm assessed as appearance of collapsed cell wall at 1 ug/ml after 48 hrs by scanning electron microscopy; assay type: functional, organism-based; outline: as §3
Candida tropicalis [14] = experiment: Antifungal activity against Candida tropicalis isolate CT8 biofilm assessed as change in cellular morphology at 16 ug/ml after 48 hrs by scanning electron microscopy; assay type: functional, organism-based; outline: as §3
Candida tropicalis [15] = experiment: Antifungal activity against Candida tropicalis isolate CT8 biofilm assessed as change in cellular morphology at 128 ug/ml after 48 hrs by scanning electron microscopy; assay type: functional, organism-based; outline: as §3
Candida parapsilosis [16] = experiment: Antifungal activity against Candida parapsilosis isolate CP1 biofilm assessed as change in cellular morphology at 1 ug/ml after 48 hrs by scanning electron microscopy; assay type: functional, organism-based; outline: as §3
Candida parapsilosis [17] = experiment: Antifungal activity against Candida parapsilosis isolate CP1 biofilm assessed as change in cellular morphology at 16 ug/ml after 48 hrs by scanning electron microscopy; assay type: functional, organism-based; outline: as §3
Candida albicans [18] = experiment: Antifungal activity against Candida albicans isolate CA4 biofilm assessed as viable fungal count per cm2 of silicone disk at 0.25 ug/ml after 48 hrs […]; assay type: functional
Outline: (§4)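 Biofilms grown on serum-preconditioned silicone disks in RPMI 1640 for 24 h, PBS-washed, then exposed 48 h at 35°C on a rocker to caspofungin doubling dilutions spanning 0.25–128 μg/ml. Disks washed and sonicated/vortexed in PBS to release cells. Suspensions diluted in Butterfield buffer and plated on Sabouraud dextrose agar. Viable counts from three disks averaged as CFU/cm2.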

Candida albicans [19] = experiment: Antifungal activity against Candida albicans isolate CA4 biofilm assessed as viable fungal count per cm2 of silicone disk at 0.5 ug/ml after 48 hrs […]; assay type: functional; outline: as §4
Candida albicans [20] = experiment: Antifungal activity against Candida albicans isolate CA4 biofilm assessed as viable fungal count per cm2 of silicone disk at 1 ug/ml after 48 hrs […]; assay type: functional; outline: as §4
Candida albicans [21] = experiment: Antifungal activity against Candida albicans isolate CA4 biofilm assessed as viable fungal count per cm2 of silicone disk at 2 ug/ml after 48 hrs […]; assay type: functional; outline: as §4
Candida albicans [22] = experiment: Antifungal activity against Candida albicans isolate CA4 biofilm assessed as viable fungal count per cm2 of silicone disk at 4 ug/ml after 48 hrs […]; assay type: functional; outline: as §4
Candida albicans [23] = experiment: Antifungal activity against Candida albicans isolate CA4 biofilm assessed as viable fungal count per cm2 of silicone disk at 8 ug/ml after 48 hrs […]; assay type: functional; outline: as §4
Candida albicans [24] = experiment: Antifungal activity against Candida albicans isolate CA4 biofilm assessed as viable fungal count per cm2 of silicone disk at 16 ug/ml after 48 hrs […]; assay type: functional; outline: as §4

CC[C@H](C)C[C@H](C)CCCCCCCCC(=O)N[C@H]1C[C@@H](O)[C@@H](NCCN)NC(=O)[C@@H]2[C@@H](O)CCN2C(=O)[C@H]([C@H](O)CCN)NC(=O)[C@H]([C@H](O)[C@@H](O)c2ccc(O)cc2)NC(=O)[C@@H]2C[C@@H](O)CN2C(=O)[C@H]([C@@H](C)O)NC1=O [CASPOFUNGIN]
MIC (Candida albicans [1]): 0.0625 µg/mL (≈ 0.0572 µM) | MIC (Candida parapsilosis [2]): 0.25 µg/mL (≈ 0.229 µM) | MIC (Candida tropicalis [3]): 0.0625 µg/mL (≈ 0.0572 µM) | MIC (Candida albicans [4]): 0.5 µg/mL (≈ 0.457 µM) | MIC (Candida parapsilosis [5]): 4 µg/mL (≈ 3.66 µM) | MIC (Candida tropicalis [6]): 0.25 µg/mL (≈ 0.229 µM) | Ratio (Candida albicans [7]): 2 | Ratio (Candida parapsilosis [8]): 2 | Ratio (Candida tropicalis [9]): 16 | Activity (Candida albicans [10]): Active | Activity (Candida albicans [11]): Active | Activity (Candida albicans [12]): Active | Activity (Candida tropicalis [13]): Active | Activity (Candida tropicalis [14]): Active | Activity (Candida tropicalis [15]): inactive | Activity (Candida parapsilosis [16]): inactive | Activity (Candida parapsilosis [17]): Active | log10cfu (Candida albicans [18]): 4.4 | log10cfu (Candida albicans [19]): 3.4 | log10cfu (Candida albicans [20]): 3.3 | log10cfu (Candida albicans [21]): 4.7 | log10cfu (Candida albicans [22]): 5.3 | log10cfu (Candida albicans [23]): 5.6 | log10cfu (Candida albicans [24]): 6.2

From ChEMBL document CHEMBL1649578, “Biofilm formation and effect of caspofungin on biofilm structure of Candida species bloodstream isolates” (2009)
